# Measurements: ChEMBL document CHEMBL1133165, “Synthesis and cytostatic activity of substituted 6-phenylpurine bases and nucleosides: application of the Suzuki-Miyaura cross-coupling reactions of 6-chloropurine derivatives with phenylboronic acids” (J Med Chem, 2000)
# Columns and labels:
# HeLa [1] = experiment: In vitro inhibition of cell growth (Cytostatic activity) of human cervix carcinoma HeLa S3 cells (ATCC CCL 2.2); format: functional, cell-based
# CCRF-CEM [2] = experiment: In vitro inhibition of cell growth (Cytostatic activity) of human T-lymphoblastoid CCRF-CEM cell line (ATCC CCL 119); format: functional, cell-based
# Outline: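 CCRF-CEM cells grown in RPMI 1640 with L-glutamine (0.3 g/L) and 10% bovine serum, seeded at 10⁵ mL^-1. After 24 h at 37 °C under CO₂, compounds were added at five concentrations. Cells were counted with a cell counter 72 h after addition. IC50 values were derived from the counts.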
# L1210 [3] = experiment: In vitro inhibition of cell growth (Cytostatic activity) of mouse leukemia L1210 cells (ATCC CCL 219); format: functional, cell-based
# HeLa [4] = experiment: In vitro inhibition of cell growth (Cytostatic activity) of human cervix carcinoma HeLa S3 cells (ATCC CCL 2.2); inhibition @ 10 uM/L; format: functional
# CCRF-CEM [5] = experiment: In vitro inhibition of cell growth (Cytostatic activity) of human T-lymphoblastoid CCRF-CEM cell line (ATCC CCL 119); inhibition @ 10 uM/L; format: functional
# L1210 [6] = experiment: In vitro inhibition of cell growth (Cytostatic activity) of mouse leukemia L1210 cells (ATCC CCL 219); inhibition @ 10 uM/L; format: functional
IC50 (HeLa [1]) [µM],IC50 (CCRF-CEM [2]) [µM],IC50 (L1210 [3]) [µM],Structure (SMILES),Inhibition (HeLa [4]) [%],Inhibition (CCRF-CEM [5]) [%],Inhibition (L1210 [6]) [%]
2.5,1.4,20,OC[C@H]1OC(n2cnc3c(-c4ccc(F)c(F)c4)ncnc32)[C@H](O)[C@@H]1O (some centres not stated),,,
,,,CC(=O)OC[C@H]1O[C@@H](n2cnc3c(-c4ccc(F)cc4F)ncnc32)[C@H](OC(C)=O)[C@@H]1OC(C)=O,<20,<20,<20
19,4.3,17,COc1ccc(-c2ncnc3c2ncn3[C@@H]2O[C@H](COC(C)=O)[C@@H](OC(C)=O)[C@H]2OC(C)=O)cc1,,,
,4.3,,CC(=O)OC[C@H]1O[C@@H](n2cnc3c(-c4ccc(Cl)cc4)ncnc32)[C@H](OC(C)=O)[C@@H]1OC(C)=O,<20,,<20
,,,CC(=O)OC[C@H]1O[C@@H](n2cnc3c(-c4ccc(C)cc4)ncnc32)[C@H](OC(C)=O)[C@@H]1OC(C)=O,<20,<20,<20
,10.5,,CC(=O)OC[C@H]1O[C@@H](n2cnc3c(-c4ccccc4)ncnc32)[C@H](OC(C)=O)[C@@H]1OC(C)=O,<20,,<20
5,0.9,,OC[C@H]1OC(n2cnc3c(-c4ccc(Cl)cc4)ncnc32)[C@H](O)[C@@H]1O (some centres not stated),,,
5,0.6,2.5,CCOc1ccc(-c2ncnc3c2ncn3C2O[C@H](CO)[C@@H](O)[C@H]2O)cc1 (some centres not stated),,,
,,,CC(=O)OC[C@H]1O[C@@H](n2cnc3c(-c4ccccc4C)ncnc32)[C@H](OC(C)=O)[C@@H]1OC(C)=O,<20,<20,<20
,,,COc1cccc(-c2ncnc3c2ncn3[C@@H]2O[C@H](COC(C)=O)[C@@H](OC(C)=O)[C@H]2OC(C)=O)c1,<20,<20,<20
,4.8,,COc1cccc(-c2ncnc3c2ncn3C2O[C@H](CO)[C@@H](O)[C@H]2O)c1 (some centres not stated),,,
,,,Cc1ccccc1-c1ncnc2c1ncn2C1O[C@H](CO)[C@@H](O)[C@H]1O (some centres not stated),<20,<20,<20
,3.8,,CCOc1ccc(-c2ncnc3c2ncn3[C@@H]2O[C@H](COC(C)=O)[C@@H](OC(C)=O)[C@H]2OC(C)=O)cc1,<20,,<20
,1.5,,Cc1ccc(-c2ncnc3c2ncn3C2O[C@H](CO)[C@@H](O)[C@H]2O)cc1 (some centres not stated),,,
15,4,,CC(=O)OC[C@H]1O[C@@H](n2cnc3c(-c4ccc(F)cc4)ncnc32)[C@H](OC(C)=O)[C@@H]1OC(C)=O,,,<20
15,8.3,,CC(=O)OC[C@H]1O[C@@H](n2cnc3c(-c4ccc(F)c(F)c4)ncnc32)[C@H](OC(C)=O)[C@@H]1OC(C)=O,,,<20
2.7,0.7,9,OC[C@H]1O[C@@H](n2cnc3c(-c4ccccc4)ncnc32)[C@H](O)[C@@H]1O,,,
4.3,0.25,1.5,COc1ccc(-c2ncnc3c2ncn3C2O[C@H](CO)[C@@H](O)[C@H]2O)cc1 (some centres not stated),,,
2.5,0.75,4.5,OC[C@H]1OC(n2cnc3c(-c4ccc(F)cc4)ncnc32)[C@H](O)[C@@H]1O (some centres not stated),,,
